Molecules are shown by their SMILES. Converted amounts (≈) assume the structure as drawn.

For the test, the system named is Mycobacterium tuberculosis. The test can be described thus: Antimycobacterial activity against isoniazid/rifampicin-resistant Mycobacterium tuberculosis 6133 clinical isolate incubated for 7 days by microplate Alamar Blue assay. Type of test: functional. The note with it: Mycobacterium tuberculosis, 6133, 168 h. A digest of the protocol:
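Fluorescence read-out. MIC is the lowest concentration that reduces fluorescence by at least 90% relative to the mean of replicate bacterium-only controls. Isoniazid and rifampicin were included as reference drugs.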
For orientation: Resazurin is reduced to fluorescent resorufin, in cell work by metabolically active cells.
Take `CO[C@H]1/C=C/O[C@@]2(C)Oc3c(C)c(O)c4c(O)c(c(/C=N/N5CCN(C)CC5)c(O)c4c3C2=O)NC(=O)/C(C)=C\C=C\[C@H](C)[C@H](O)[C@@H](C)[C@@H](O)[C@@H](C)[C@H](OC(C)=O)[C@@H]1C` [RIFAMPIN]: the MIC90 is greater than 40 µg/mL.

For the molecule `CCO/N=C1/CN(c2nc3c(cc2F)c(=O)c(C(=O)O)cn3C2CC2)CC1(C)CNC1CC1` (stereo not drawn), the MIC90 was determined as 0.11 µg/mL (≈ 0.24 µM).

As to `NNC(=O)c1ccncc1` [ISONIAZID], the MIC90 was 4 µg/mL (≈ 29.2 µM). Against the preceding molecule, the MIC90 is about 36-fold higher.

What is called MIC90 is an inhibitory concentration at the 90% level, which refers to growth in some studies and to a panel of isolates in others. The low end stands for greater potency, the high end for weaker potency.
